# Source: PubChem BioAssay
# An excerpt weighted towards active compounds, which were near 2.2% of everything screened.
# Diaph act CS: compounds boosting diaphorase resazurin reduction – biochemical, uHTS, resorufin fluorescence, counter-screen for diaphorase-coupled primary assays, primary screen; Diaphorase/resazurin coupled assay, 16 min; active compounds read high; 1 = vehicle wells, 0 = NADH-free wells; activation factor at 20 µM; 190,000 compounds, 0.005% hits;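 active = diaphorase activity raised at least twofold by the compound at 20 µM; inactive = activation factor below 2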
#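 Material: purified diaphorase enzyme from Clostridium kluyveri; Also added: 0.114 mM NADH and 0.1 mM resazurin, final amounts; Doses: single compound dose of 20 µM, 1% DMSO final; Times: 16 min enzyme reaction, ambient temperature; Detection: resorufin fluorescence, excitation 544 nm, emission 590 nm; Measure: increased resorufin signal from activators or reducing compounds.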
# G6PDH counter: L. mesenteroides G6PDH inhibitors, counter-screen for G6PDH-coupled screening assays, biochemical, Leuconostoc mesenteroides enzyme. 200,000 compounds, 0.12% hits. inhibition, % at 5 µM. AID 1020, 2008. glucose-6-phosphate dehydrogenase [Leuconostoc mesenteroides]. Purified L. mesenteroides G6PDH, diaphorase/resazurin coupled fluorescence, 45 min; in the data active = inhibition above about 50%
# PMI act: activators of human PMI, primary screen, biochemical, fluorescence intensity, near-Km mannose 6-phosphate. Mannose-6-phosphate isomerase (Homo sapiens), P34949. purified human PMI, coupled resazurin fluorescence, 20 min; active compounds read high; 1 = vehicle control, 0 substrate-free wells. activation factor at 20 µM. 190,000 compounds, 0.005% hits. AID 1214, 2008;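 active = activation factor of 2 or more at 20 µM, relative to plate controls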
# PMI act satM6P: human PMI activators, high substrate, primary screen, biochemical, fluorescence intensity, near-saturating mannose 6-phosphate | 190,000 compounds, 0.34% hits | coupled PMI enzyme assay, resazurin fluorescence, 20 min; active compounds read high; 1 = untreated enzyme, 0 = substrate-free blank | activation factor at 20 µM;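 active = activation factor of 2 or more at 20 µM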
#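 Test system: Human PMI in coupled enzyme assay | Input: 15 ng/mL PMI | Medium: HEPES-buffered pH 7.4 with magnesium and detergent | Compound: One concentration, 20 µM, in 1% DMSO | Incubation: Enzyme reaction with compound 20 min at room temperature | Detection: Diaphorase-driven resazurin-to-resorufin fluorescence, excitation 544, emission 590 nm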
# Diaphorase inh: diaphorase inhibitors and chemical oxidizers, primary screen, counter-screen for diaphorase-coupled primary assays, biochemical, uHTS, resorufin fluorescence; 190,000 compounds, 0.69% hits; inhibition, % at 20 µM; diaphorase resazurin-to-resorufin fluorescence, NADH, 16 min; bacterial (C. kluyveri) enzyme, not human; AID 1217, 2008;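 active = primary screen inhibition at 20 µM above a set limit, cut at about 50% in these data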
#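 System: Bacterial diaphorase enzyme (C. kluyveri) | Incubation: 16-min room-temperature incubation before reading | Benchmarks: No-NADH positive control and DMSO neutral control | Measured by: Resorufin fluorescence 544/590 nm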
# ROMK mod: ROMK potassium channel modulators, primary screen, cell-based, thallium flux, MLSMR library. Tet-inducible ROMK, thallium flux fluorescence; actives lie on both sides. B-score at 10 µM. 130,000 compounds, 2% hits. AID 1918, 2009;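 active = signal ratio slope over the read window, or its plate-corrected B-score, at least 3 SD from the plate mean, either direction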;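 note: B-score of the F/F0 ratio slope over 7 to 12 s after thallium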
# Target sequence (P48048 whole entry, looked up): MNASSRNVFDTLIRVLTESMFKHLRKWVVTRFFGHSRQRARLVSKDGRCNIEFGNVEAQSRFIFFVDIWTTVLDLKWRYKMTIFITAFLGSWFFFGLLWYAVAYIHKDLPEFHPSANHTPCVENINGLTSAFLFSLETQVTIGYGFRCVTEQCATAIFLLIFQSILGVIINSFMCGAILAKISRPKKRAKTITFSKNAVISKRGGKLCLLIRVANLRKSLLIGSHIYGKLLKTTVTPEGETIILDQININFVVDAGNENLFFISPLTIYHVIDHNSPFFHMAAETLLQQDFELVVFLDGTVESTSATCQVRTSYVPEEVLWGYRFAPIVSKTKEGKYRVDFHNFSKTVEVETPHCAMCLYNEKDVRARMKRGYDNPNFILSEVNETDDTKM
# ROMK retest: ROMK channel modulator hit retest, confirmation, cell-based, thallium flux, duplicate, resupplied hits | shares compounds with ROMK mod | fluorescence ratio; active compounds read low | normalized thallium flux (F/F0 slope) at 10 µM | 3,000 compounds, 54% hits | AID 1917, 2009;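 active = Flux at 10 µM at least 3 SD below or above vehicle control mean in one or both replicates; inconclusive = no clear call, values can overlap the other calls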
# Numbers stand for hits; 0 = inactive; ? = inconclusive; - = no result shown.
SMILES,Diaph act CS,G6PDH counter,PMI act,PMI act satM6P,Diaphorase inh,ROMK mod,ROMK retest
O=C(Cc1n[nH]c(=O)c2ccccc12)OCC(=O)c1ccc2c(c1)OCCO2,0,0,0,0,0,3.6,0
Cc1ccc(-c2nn(-c3ccccc3)cc2C2SCC(=O)N2Cc2ccccc2)o1 (centres undefined),0,0,0,0,0,-,0
NC/C(=N\O)c1ccc(Cl)cc1Cl,0,0,0,0,0,-4.5,0.056
CC(=O)Nc1ccc(NC(=O)COC(=O)c2cnccn2)cc1,0,0,0,0,0,0,-
CCOc1ncccc1C(=O)N1CCN(c2cccc(C)c2C)CC1,0,0,0,0,0,7.26,0
O=[N+]([O-])c1cc(/C=N/O)ccc1N1CCCC1,0,0,0,0,0,-3.4,?
N#C/C(=C\c1ccco1)c1nc2ccccc2s1,0,0,0,0,0,0,-
COc1cccc(NC(=S)N2CCCC2c2ccc(OC)c(OC)c2)c1 (centres undefined),0,0,0,0,0,0,-
CCn1ncc(C2=NOC(C(=O)NCc3ccccc3)C2)c1C (centres undefined),0,0,0,0,0,3.1,0
CCOC(=O)c1n[nH]c(=O)c2ccccc12,0,0,0,0,0,0,-
Brc1ccc(-c2ccc(/C=N/Nc3nc(N4CCOCC4)nc(N4CCOCC4)n3)o2)cc1,0,0,0,0,0,0,0
CC1=NOC(=O)/C1=C/c1ccc(N(C)C)cc1,0,0,0,0,0,-,?
C=CCSc1nnc(C)c(/C=C/Nc2ccc(Cl)cc2)n1,0,0,0,0,0,-3,0.046
Cc1ccc(NC(=O)COC(=O)CCc2ccc(S(=O)(=O)N3CCOCC3)cc2)c(C)c1,0,0,0,0,0,0,-
CCOC(=O)C1=C(O)C(=O)N(c2ccc(S(N)(=O)=O)cc2)C1c1ccccc1 (centres undefined),0,0,0,0,0,-,0
CC(C)CCN1CCN(Cc2nc3c(s2)CCCC3)CC1CCO (centres undefined),0,0,0,0,0,0,-
Cc1cc(C(=O)CN2C(=O)NC(C)(c3cccc(Br)c3)C2=O)c(C)n1Cc1ccco1 (centres undefined),0,0,0,0,0,-,?
CCOc1ccccc1N(CC(=O)N1CCOCC1)S(=O)(=O)c1ccc(SC)cc1,0,0,0,0,0,-7.4,0.034
CCOc1nc2ccccc2cc1C=O,0,0,0,0,0,5.3,0.12
CN1/C(=N\O)c2cccc3cccc1c23,0,0,0,0,0,0,-
CCCCOc1ccccc1C1CC(=O)NC2=C1C(=O)CCC2 (centres undefined),0,0,0,0,0,4.65,0
Cc1cc2[nH]ncc2cc1NC(N)=S,0,0,0,0,0,0,-
Cc1cc(C2N=C(N)Nc3nc4ccccc4n32)c(C)n1-c1ccccc1Cl (centres undefined),0,0,0,0,0,-5,0.059
CCCCCc1ccc(-c2nnc(N)s2)cc1,0,0,0,0,0,0,-
Cc1ccc2cccc(S(=O)(=O)N3CCCc4ccccc43)c2n1,0,0,0,0,0,0,-
SMILES,Diaph act CS,G6PDH counter,PMI act,PMI act satM6P,Diaphorase inh,ROMK mod,ROMK retest
Cc1noc(C)c1COc1ccc(C(=O)OCC(=O)Nc2ccc3c(c2)OCO3)cc1,0,0,0,0,0,-,0
Cc1ccc2c(c1)C(=O)C(=O)N2CC(=O)Nc1ccc(N2CCOCC2)cc1,-,0,-,-,-,0,-
CC(=O)N1CCN(Cc2nc(-c3cccc(Cl)c3)no2)CC1,0,0,0,0,0,0,-
COC(=O)CSc1nnc(-c2ccc(NS(=O)(=O)c3ccccc3)cc2)o1,0,0,0,0,0,-3.5,0.056
CC(OCC(O)CN(C)Cc1nc2ccccc2c(=O)[nH]1)c1ccc(Cl)cc1 (centres undefined),0,0,0,0,0,0,-
Cc1c(N=Cc2cc(Br)cc(Br)c2O)cccc1C(=O)O,0,0,0,0,0,3.4,0.1
Cc1cccc(OCCCN2CCCCCC2)c1,0,0,0,0,0,3.2,0
CCn1cc(C(=O)OCC(=O)Nc2ccc(C(C)C)cc2)c(=O)c2ccc(C)nc21,0,0,0,0,0,0,-
Cc1cc(/C=N/NC(=O)C(=O)NCc2ccccn2)c(C)n1-c1ccccc1,0,0,0,0,0,2.7,0
COc1ccc(-c2c[n+]3c4n2CCCCC4=C(c2ccc(Br)cc2)C3)cc1,0,0,0,0,0,-4.6,0.052
Cc1ccc(NC(=O)COC(=O)c2sccc2C)cc1S(=O)(=O)N1CCOCC1,0,0,0,0,0,-,-
Cc1nn(C)cc1CN(C)C(=O)c1cc(-c2ccccc2)nc2ccc(Br)cc12,0,0,0,0,0,0,0.0584
CS(=O)(=O)N(CC(=O)Nc1ccccc1C(=O)NCc1ccco1)c1ccccc1F,0,0,0,0,0,0,-
Cc1cc(C)n2nc(SCCC(=O)NCc3ccccc3)nc2n1,0,0,0,0,0,0,-
NCCCCCC(=O)Nc1ccncc1,-,-,-,-,-,0,-
C=CCn1c(N)c(C(=O)NCC2CCCO2)c2nc3ccccc3nc21 (centres undefined),0,0,0,0,0,-,0.066
CC(C(=O)O/N=C(\N)c1cccnc1)c1ccc([N+](=O)[O-])cc1 (centres undefined),0,0,0,0,0,0,-
O=C(O)/C(=C\c1ccccc1OC(F)F)Sc1nnc(-c2ccc(F)cc2)o1,0,0,0,0,0,-3,0.056
N#CC1=C(N)Oc2c(ccc3cccnc23)C1c1cccnc1 (centres undefined),0,0,0,0,0,3.6,?
N#C/C(=C\c1ccc(Cl)cc1)c1n[nH]c(Cn2cncn2)n1,0,0,0,0,0,-4.1,0.047
